In ChEMBL document CHEMBL1275561, “In vitro activities of doripenem, a new broad-spectrum carbapenem, against recently collected clinical anaerobic isolates, with emphasis on the Bacteroides fragilis group” (2008):
≈ marks a conversion by molar mass, not a printed value.

Legend:
Assay type in all cases: functional
Finegoldia magna [1] = experiment: Antimicrobial activity against Finegoldia magna assessed as resistant isolates by agar dilution method
Procedure, shortened: (§1)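 Agar dilution following CLSI on brucella agar with 5% lysed defibrinated sheep blood and 1 μg/ml vitamin K1, plates made on test day. Log-phase cells at 0.5 McFarland, about 10^5 CFU/spot by Steers replicator, 48 h anaerobic at 37°C. MIC read as the lowest concentration causing a marked growth change versus control. Resistance counted by CLSI anaerobe breakpoints. Eubacterium lentum ATCC 43055 served as control.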

[2] = system: Parabacteroides distasonis; experiment: Antimicrobial activity against Bacteroides distasonis by agar dilution method
Procedure, shortened: (§2)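 CLSI agar dilution on enriched brucella agar (5% lysed defibrinated sheep blood, 1 μg/ml vitamin K1), with drug plates made on the test day. Log-phase cells were adjusted to 0.5 McFarland, and about 10^5 CFU/spot was delivered by Steers replicator. Plates were incubated anaerobically at 37°C for 48 h. MIC was the lowest concentration giving a marked growth change versus the control plate. Controls were B. fragilis ATCC 25285 and B. thetaiotaomicron ATCC 29741.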

[3] = system: Peptoniphilus asaccharolyticus; experiment: Antimicrobial activity against Peptoniphilus asaccharolyticus assessed as resistant isolates by agar dilution method; settings: pooled result: one value given for 4 cell lines, strains, targets or settings; procedure, shortened: as §1
[4] = system: Bacteroides thetaiotaomicron; experiment: Antimicrobial activity against Bacteroides thetaiotaomicron assessed as resistant isolates by agar dilution method
Procedure, shortened: (§3)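 CLSI agar dilution on enriched brucella agar (5% lysed defibrinated sheep blood, 1 μg/ml vitamin K1), plates made on test day. Log-phase inocula adjusted to 0.5 McFarland; about 10^5 CFU/spot by Steers replicator. Incubated anaerobically at 37°C for 48 h. MIC was the lowest concentration giving a marked change in growth versus the drug-free control plate. Resistance rates used CLSI anaerobe breakpoints. Controls were B. fragilis ATCC 25285 and B. thetaiotaomicron ATCC 29741.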

Bacteroides ovatus [5] = experiment: Antimicrobial activity against Bacteroides ovatus by agar dilution method; procedure, shortened: as §2
[6] = system: Bacteroides thetaiotaomicron; experiment: Antimicrobial activity against Bacteroides thetaiotaomicron by agar dilution method; procedure, shortened: as §2
Cutibacterium acnes [7] = experiment: Antimicrobial activity against Propionibacterium acnes assessed as resistant isolates by agar dilution method; procedure, shortened: as §1
Finegoldia magna [8] = experiment: Antimicrobial activity against Finegoldia magna by agar dilution method
Procedure, shortened: (§4)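 Gram-positive anaerobes were tested by CLSI agar dilution on brucella agar enriched with 5% lysed defibrinated sheep blood and 1 μg/ml vitamin K1. Inoculum was log-phase growth at 0.5 McFarland, about 10^5 CFU/spot by replicator. Incubation was anaerobic, 37°C, 48 h. MIC was the lowest concentration with a marked growth change versus the drug-free plate. Eubacterium lentum ATCC 43055 was the control, and tests were repeated if it fell outside the CLSI range.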

Clostridium perfringens = experiment: Antimicrobial activity against Clostridium perfringens by agar dilution method
Bacteroides fragilis [9] = experiment: Antimicrobial activity against Bacteroides fragilis assessed as resistant isolates by agar dilution method; procedure, shortened: as §3
Bacteroides nordii [10] = experiment: Antimicrobial activity against Bacteroides nordii assessed as resistant isolates by agar dilution method; procedure, shortened: as §3
Clostridium subterminale = experiment: Antimicrobial activity against Clostridium subterminale by agar dilution method
Bacteroides uniformis [11] = experiment: Antimicrobial activity against Bacteroides uniformis by agar dilution method; procedure, shortened: as §2
Bacteroides fragilis [12] = experiment: Antimicrobial activity against Bacteroides fragilis by agar dilution method; procedure, shortened: as §2
[Clostridium] innocuum [13] = Antimicrobial activity against Clostridium innocuum by agar dilution method
Clostridioides difficile = experiment: Antimicrobial activity against Clostridium difficile by agar dilution method
Clostridium tertium = experiment: Antimicrobial activity against Clostridium tertium by agar dilution method
Cutibacterium acnes [14] = experiment: Antimicrobial activity against Propionibacterium acnes by agar dilution method
Procedure, shortened: (§5)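 Log-phase isolates were adjusted to 0.5 McFarland, and about 10^5 CFU/spot was delivered by Steers replicator. Plates were incubated anaerobically at 37°C for 48 h. MIC was the lowest concentration giving a marked growth change versus the control plate. Eubacterium lentum ATCC 43055 was the QC strain, with repeats when out of range.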

Parabacteroides merdae [15] = experiment: Antimicrobial activity against Bacteroides merdae assessed as resistant isolates by agar dilution method; procedure, shortened: as §3
Parabacteroides merdae [16] = experiment: Antimicrobial activity against Bacteroides merdae by agar dilution method; procedure, shortened: as §2
Bacteroides uniformis [17] = experiment: Antimicrobial activity against Bacteroides uniformis assessed as resistant isolates by agar dilution method; procedure, shortened: as §3
Parvimonas micra = experiment: Antimicrobial activity against Micromonas micros by agar dilution method; procedure, shortened: as §4
Bacteroides caccae [18] = experiment: Antimicrobial activity against Bacteroides caccae by agar dilution method; procedure, shortened: as §2
Bacteroides eggerthii [19] = experiment: Antimicrobial activity against Bacteroides eggerthii assessed as resistant isolates by agar dilution method; procedure, shortened: as §3
Propionibacterium [20] = experiment: Antimicrobial activity against Propionibacterium sp. assessed as resistant isolates by agar dilution method; procedure, shortened: as §1
Bacteroides ovatus [21] = experiment: Antimicrobial activity against Bacteroides ovatus assessed as resistant isolates by agar dilution method; procedure, shortened: as §3
[22] = system: Parabacteroides distasonis; experiment: Antimicrobial activity against Bacteroides distasonis assessed as resistant isolates by agar dilution method; procedure, shortened: as §3
Propionibacterium [23] = experiment: Antimicrobial activity against Propionibacterium sp. by agar dilution method; procedure, shortened: as §5
Bacteroides nordii [24] = experiment: Antimicrobial activity against Bacteroides nordii by agar dilution method; procedure, shortened: as §2
Phocaeicola vulgatus [25] = experiment: Antimicrobial activity against Bacteroides vulgatus assessed as resistant isolates by agar dilution method; procedure, shortened: as §3
Anaerococcus prevotii = experiment: Antimicrobial activity against Anaerococcus prevotii by agar dilution method; procedure, shortened: as §4
Bacteroides eggerthii [26] = experiment: Antimicrobial activity against Bacteroides eggerthii by agar dilution method; procedure, shortened: as §2
Bacteroides caccae [27] = experiment: Antimicrobial activity against Bacteroides caccae assessed as resistant isolates by agar dilution method; procedure, shortened: as §3
[28] = system: Clostridium paraputrificum; experiment: Antimicrobial activity against Clostridium paraputrificum by agar dilution method
Peptostreptococcus sp. = experiment: Antimicrobial activity against Peptostreptococcus sp. by agar dilution method; procedure, shortened: as §5
Phocaeicola vulgatus [29] = experiment: Antimicrobial activity against Bacteroides vulgatus by agar dilution method; procedure, shortened: as §2
[Clostridium] innocuum [30] = Antimicrobial activity against Clostridium innocuum assessed as resistant isolates by agar dilution method; settings: pooled result: one value given for 4 cell lines, strains, targets or settings
[31] = system: Peptoniphilus asaccharolyticus; experiment: Antimicrobial activity against Peptoniphilus asaccharolyticus by agar dilution method; procedure, shortened: as §4

## C[C@@H](O)[C@H]1C(=O)N2C(C(=O)O)=C(S[C@@H]3CN[C@H](CNS(N)(=O)=O)C3)[C@H](C)[C@H]12 [DORIPENEM]
Finegoldia magna [1]
  Activity: 0%
[2]
  MIC50: 0.5 mg/L (≈ 1.19 µM)
  MIC90: 2 mg/L (≈ 4.76 µM)
[3]
  Activity: 0%
[4]
  Activity: 0%
Bacteroides ovatus [5]
  MIC50: 0.5 mg/L (≈ 1.19 µM)
  MIC90: 2 mg/L (≈ 4.76 µM)
[6]
  MIC50: 0.5 mg/L (≈ 1.19 µM)
  MIC90: 1 mg/L (≈ 2.38 µM)
Cutibacterium acnes [7]
  Activity: 0%
Finegoldia magna [8]
  MIC50: 0.125 mg/L (≈ 0.297 µM)
  MIC90: 0.125 mg/L (≈ 0.297 µM)
Clostridium perfringens
  MIC: 0.06 mg/L (≈ 0.143 µM)
  MIC50: 0.06 mg/L (≈ 0.143 µM)
  MIC90: 0.125 mg/L (≈ 0.297 µM)
Bacteroides fragilis [9]
  Activity: 1.5%
Bacteroides nordii [10]
  Activity: 0%
Clostridium subterminale
  MIC50: 1 mg/L (≈ 2.38 µM)
  MIC90: 2 mg/L (≈ 4.76 µM)
Bacteroides uniformis [11]
  MIC50: 0.5 mg/L (≈ 1.19 µM)
  MIC90: 1 mg/L (≈ 2.38 µM)
Bacteroides fragilis [12]
  MIC50: 0.5 mg/L (≈ 1.19 µM)
  MIC90: 1 mg/L (≈ 2.38 µM)
[Clostridium] innocuum [13]
  MIC50: 1 mg/L (≈ 2.38 µM)
  MIC90: 2 mg/L (≈ 4.76 µM)
Clostridioides difficile
  MIC: 1 mg/L (≈ 2.38 µM)
Clostridium tertium
  MIC50: 1 mg/L (≈ 2.38 µM)
  MIC90: 2 mg/L (≈ 4.76 µM)
Cutibacterium acnes [14]
  MIC: 0.06 mg/L (≈ 0.143 µM)
  MIC50: 0.06 mg/L (≈ 0.143 µM)
  MIC90: 0.06 mg/L (≈ 0.143 µM)
Parabacteroides merdae [15]
  Activity: 0%
Parabacteroides merdae [16]
  MIC50: 0.5 mg/L (≈ 1.19 µM)
  MIC90: 1 mg/L (≈ 2.38 µM)
Bacteroides uniformis [17]
  Activity: 0%
Parvimonas micra
  MIC: 0.06 mg/L (≈ 0.143 µM)
  MIC50: 0.06 mg/L (≈ 0.143 µM)
  MIC90: 0.5 mg/L (≈ 1.19 µM)
Bacteroides caccae [18]
  MIC50: 0.5 mg/L (≈ 1.19 µM)
  MIC90: 2 mg/L (≈ 4.76 µM)
Bacteroides eggerthii [19]
  Activity: 0%
Propionibacterium [20]
  Activity: 0%
Bacteroides ovatus [21]
  Activity: 0%
[22]
  Activity: 0%
Propionibacterium [23]
  MIC: 0.06 mg/L (≈ 0.143 µM)
  MIC50: 0.06 mg/L (≈ 0.143 µM)
  MIC90: 0.06 mg/L (≈ 0.143 µM)
Bacteroides nordii [24]
  MIC50: 0.5 mg/L (≈ 1.19 µM)
  MIC90: 1 mg/L (≈ 2.38 µM)
Phocaeicola vulgatus [25]
  Activity: 0%
Anaerococcus prevotii
  MIC: 0.06 mg/L (≈ 0.143 µM)
  MIC50: 0.06 mg/L (≈ 0.143 µM)
  MIC90: 0.5 mg/L (≈ 1.19 µM)
Bacteroides eggerthii [26]
  MIC50: 0.5 mg/L (≈ 1.19 µM)
  MIC90: 1 mg/L (≈ 2.38 µM)
Bacteroides caccae [27]
  Activity: 0%
[28]
  MIC50: 1 mg/L (≈ 2.38 µM)
  MIC90: 2 mg/L (≈ 4.76 µM)
Peptostreptococcus sp.
  MIC: 0.06 mg/L (≈ 0.143 µM)
  MIC50: 0.06 mg/L (≈ 0.143 µM)
  MIC90: 0.5 mg/L (≈ 1.19 µM)
Phocaeicola vulgatus [29]
  MIC50: 0.5 mg/L (≈ 1.19 µM)
  MIC90: 2 mg/L (≈ 4.76 µM)
[Clostridium] innocuum [30]
  Activity: 0%
[31]
  MIC: 0.06 mg/L (≈ 0.143 µM)
  MIC50: 0.06 mg/L (≈ 0.143 µM)
  MIC90: 0.5 mg/L (≈ 1.19 µM)
